HSP90 refold inh = HSP90 inhibitors, primary screen, cell lysate, luminescence | Rabbit reticulocyte lysate, luciferase refolding luminescence, 3 h | 0.91% of 290,000 active | Heat shock protein HSP 90 (rabbit reticulocyte lysate; luciferase refolding) | inhibition, % at 5.6 µM | AID 1789, 2009;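 active means inhibition above the screen-wide mean plus 3 SD, computed separately per campaign, cut at about 16% in these data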;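 further: 0% = DMSO wells and 100% = 60 µM geldanamycin wells; inhibitors lower the luminescence because luciferase stays unfolded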
SENP8 block-1 = human SENP8 protease inhibitors, primary screen, biochemical, fluorescence, Nedd8 protein substrate, uHTS | recombinant SENP8 | inhibition, % at 20 µM | 0.64% of 360,000 active; in the data active means inhibition mostly above about 40%, no sharp cut-off; inactive means mostly below about 27%
SENP6 inh = SENP6 protease inhibitors, primary screen, biochemical, luminescence, uHTS; Sentrin-specific protease 6 (Homo sapiens), Q9GZR1; Recombinant SENP6 catalytic domain, aminoluciferin luminescence; inhibition, % at 10 µM; 1.8% of 330,000 active;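 active means inhibition above about 50% at the single tested dose, limit read from the data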;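 further: plate controls were DMSO wells with enzyme for no effect and DMSO wells lacking enzyme for full effect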
SENP7 inh = SENP7 protease inhibitors, primary screen, biochemical, luminescence, uHTS; 1.5% of 330,000 active; inhibition, % at 5 µM; AID 434973, 2010; recombinant SENP7, Z-RLRGG-aminoluciferin luminescence, 40 min;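 active means inhibition above about 50% at the single test dose, limit read from the data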;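 further: plate controls were DMSO with enzyme for no effect and no enzyme buffer wells for full effect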
SENP8 block-2 = SENP8 protease inhibitors, primary screen, biochemical, luminescence. purified SENP8, Z-RLRGG-aminoluciferin cleavage. inhibition, % at 10 µM. 1.2% of 330,000 active. AID 2540, 2010; in the data active means inhibition above about 50%
SENP1 inh = human SENP1 catalytic domain inhibitors, primary screen, biochemical, FRET, uHTS. Sentrin-specific protease 1 (Homo sapiens), Q9P0U3. recombinant SENP1 catalytic domain, CyPet-SUMO1-YPet FRET cleavage. inhibition, % at 10 µM. 0.21% of 360,000 active;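 active means inhibition at least 30% at 10 µM, raw YFP signal under a set limit, fluorescence ratio 0.5 to 1.5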;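 further: 0% = enzyme with DMSO and 100% = no enzyme wells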
Target sequence (Q9P0U3 419-644 limits assumed): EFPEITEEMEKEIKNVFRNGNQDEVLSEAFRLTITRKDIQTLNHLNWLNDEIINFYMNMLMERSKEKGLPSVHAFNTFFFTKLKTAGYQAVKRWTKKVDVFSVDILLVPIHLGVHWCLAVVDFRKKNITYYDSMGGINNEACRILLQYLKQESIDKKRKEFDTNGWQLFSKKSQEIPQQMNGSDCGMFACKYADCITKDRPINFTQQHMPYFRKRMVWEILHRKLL
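Material: hSENP1 catalytic domain, recombinant; medium: Tris pH 8 with BME, BSA, NP40 and catalase; compound: single concentration of 10 µM compound, 0.5% DMSO final; technique: FRET read of cyan and yellow fluorescence; timing: 50 min enzyme reaction, room temperature, light-protected; reagent: SFCypet-SUMO1-SFYpet substrate at 25 nM; control set: no-enzyme low, enzyme-DMSO high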
SENP8 confirm = SENP8 protease inhibitors, retest, confirmation, biochemical, luminescence, single concentration | shares compounds with SENP7 inh | Recombinant SENP8, Z-RLRGG-aminoluciferin luminescence, 60 min | inhibition, % at 12.5 µM | 40% of 6,200 active;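 active means mean inhibition across replicates above about 50%, limit read from the data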
SENP6 confirm = SENP6 protease inhibitors, confirmation, biochemical, luminescence, single concentration | inhibition, % at 12.5 µM | 58% of 6,200 active | recombinant SENP6, Z-RLRGG-aminoluciferin luminescence | shares compounds with SENP7 inh
SENP7 conf = SENP7 protease inhibitors, retest, confirmation, biochemical, luminescence, single concentration | inhibition, % at 12.5 µM | 69% of 6,200 active | shares compounds with SENP7 inh | AID 488917, 2010 | recombinant SENP7, Z-RLRGG-aminoluciferin luminescence, 40 min
Casp3 SENP sel = caspase-3 protease inhibitors, confirmation, selectivity assay for SENP inhibitor project, biochemical, single concentration; AID 488918, 2010; shares compounds with SENP7 inh; 60% of 6,200 active; inhibition, % at 12.5 µM; purified caspase-3, Z-DEVD-aminoluciferin luminescence, 60 min;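 active means mean inhibition above about 50%, limit read from the data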;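 further: plate controls were enzyme with DMSO for no effect and wells without caspase-3 for full effect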
Target sequence (P42574 28-227 limits assumed): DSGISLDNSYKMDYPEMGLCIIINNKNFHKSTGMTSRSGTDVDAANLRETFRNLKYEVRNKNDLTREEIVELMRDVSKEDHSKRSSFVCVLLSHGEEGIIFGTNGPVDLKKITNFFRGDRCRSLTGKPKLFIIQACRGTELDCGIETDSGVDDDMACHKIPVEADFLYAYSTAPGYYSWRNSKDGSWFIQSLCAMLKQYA
SENP luc ctr = interferes with luciferase luminescence in SENP counter-screen; shares compounds with SENP7 inh; Pre-incubated SENP8/Z-RLRGG-aminoluciferin, luciferase luminescence interference; inhibition, % at 12.5 µM; 39% of 6,200 active; AID 488919;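 active means mean inhibition above about 50% when retested at one dose, limit read from the data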;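 further: plate controls were DMSO wells with completed reaction for no effect and substrate without enzyme for full effect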
* = called active by the depositor; nt = no result shown. An excerpt weighted towards active compounds, which were near 2.9% of everything screened.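 How the source made its calls, unless noted: active means mean inhibition above about 50% in the one-dose retest (limit read from the data); inactive means the rest.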

SMILES	HSP90 refold inh	SENP8 block-1	SENP6 inh	SENP7 inh	SENP8 block-2	SENP1 inh	SENP8 confirm	SENP6 confirm	SENP7 conf	Casp3 SENP sel	SENP luc ctr
CCOc1cc(C=O)cc(N=Nc2cccc([N+](=O)[O-])c2)c1O	-2	22	83*	47	82*	5	-6	45	22	48	-2
O=C(NCCN1CCCCC1)c1ccc(Oc2cc(Cl)cc(Cl)c2)o1	3	30	-27	5	-3	0	nt	nt	nt	nt	nt
COc1ccc(NC(=O)C[C@H]2C(=O)N(c3ccc(OC)cc3)C[C@@H]2CSC)cc1	nt	16	nt	nt	nt	3	nt	nt	nt	nt	nt
CC(C)(C)c1cc(CNC(=O)C2CCC(=O)N(Cc3ccccc3F)C2)[nH]n1 (centres undefined)	nt	6	nt	nt	nt	0	nt	nt	nt	nt	nt
O=C(c1cc2cc(Cl)ccc2[nH]1)N1CCN(Cc2ccc3c(c2)OCO3)CC1	-1	-10	3	-17	3	-3	nt	nt	nt	nt	nt
CSc1nsc2nc(=O)c(/C=C3\C=Nc4ccccc43)c(N)n12	-3	-7	86*	39	72*	-102	69*	72*	92*	41	76*
Cc1ccc(CN=C2Nc3ccccc3CS2)cc1	3	14	89*	88*	83*	1	91*	91*	100*	84*	83*
Cc1ccccc1C(=O)Oc1ccc2ccc(O)cc2c1	-1	2	73*	59*	59*	0	50	76*	84*	25	24
O=C1Nc2ccccc2N(O)N1c1cc(-c2cccc(Cl)c2)no1	-3	12	39	60*	58*	3	83*	80*	93*	88*	81*
CN(CC(=O)Nc1c(Cl)cccc1Cl)C(=O)C1CCN(C(=O)Nc2ccccc2)CC1	nt	9	-5	-6	2	1	nt	nt	nt	nt	nt
COc1ccc(-c2cn(CCC(=O)O)c(C)n2)cc1	nt	9	85*	25	81*	2	-8	85*	94*	27	40
CN(C)C(=O)CN1CCN(Cc2nc(CC3CC3)no2)CC1	0	13	73*	2	6	-5	5	-2	-2	-3	0
COC(=O)c1cccc(NC(=O)c2cccc(OC)c2)c1	-1	38	85*	84*	65*	0	69*	71*	94*	85*	78*
O=S(=O)(c1ccccc1)N(CC(O)CN1CCOCC1)c1ccccc1 (centres undefined)	-3	10	-12	-9	77*	2	11	10	8	-2	-5
O=C1c2ccccc2C(c2nnnn2Cc2ccccc2)N1Cc1ccc2c(c1)OCO2 (centres undefined)	nt	10	nt	nt	nt	-2	nt	nt	nt	nt	nt
COC(=O)C(Cc1ccc(O)cc1)NC(=O)Cn1cc(C)c(=O)[nH]c1=O (centres undefined)	nt	7	nt	nt	nt	0	nt	nt	nt	nt	nt
O=c1c(O)c(-c2ccccc2)oc2cc(O)cc(O)c12	nt	36	17	-8	10	9	nt	nt	nt	nt	nt

Screens (PubChem BioAssay)
